The values below come from ChEMBL document CHEMBL1122315, “1,2-Dihydropyrido[3,4-b]pyrazines: structure-activity relationships” (1983).

The subject of assay [1] is L1210. As to the kind of experiment: Antitumor activity against lymphoid leukemia L1210 in mice for 1-9 days schedule. In kind it is functional, Mus musculus. The method, boiled down:
(§1)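 Mice bearing L1210 leukemia; the read-out is the percent increase in life span, reported at the highest nontoxic dose tested. Toxic doses are flagged separately.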

In assay [2] the test system is L1210. Put plainly: Antitumor activity against lymphoid leukemia L1210 in mice for 1 day schedule. In kind it is functional, Mus musculus. In outline:
as §1

The test system of another assay is KB. Put plainly: Inhibition of colony formation of KB human epidermoid carcinoma cells. In kind it is functional. As to conditions: read-out: ED50 (the source's name).
Assay [3] deals with L1210. Put plainly: Fraction of the cell population of cultured lymphoid leukemia L1210 cells in mitosis after 24 hr; at the concentration of 0.3 uM. Format: functional, Mus musculus.
Assay [4] deals with P388. As to the kind of experiment: antitumor activity against lymphocyte leukemia P388 in mice as percentage of increase in life span for 1 day schedule. Format: functional, Mus musculus. In outline: (§2)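 Mice bearing lymphocytic leukemia P388 were treated. The value is the percent increase in life span at the highest nontoxic dose tested.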
Assay [5] concerns L1210. Put plainly: inhibition of proliferation of cultured lymphoid leukemia L1210 cells during 48 hr. In kind it is functional. As to conditions: Mus musculus, L1210, 48 h, read-out: ID50. The method, boiled down: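 Cultured L1210 cells were exposed to agent for 48 h. The value is the concentration that holds proliferation to 50% of untreated control.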
Assay [6] concerns L1210. Put plainly: Fraction of the cell population of cultured lymphoid leukemia L1210 cells in mitosis after 12 hr; at the concentration of 0.01 uM. In kind it is functional, Mus musculus.
For assay [7], the system named is L1210. Put plainly: Fraction of the cell population of cultured lymphoid leukemia L1210 cells in mitosis after 12 hr; at the concentration of 0.3 uM. Format: functional, Mus musculus.
For assay [8], the system named is L1210. Put plainly: Fraction of the cell population of cultured lymphoid leukemia L1210 cells in mitosis after 12 hr. Format: functional, Mus musculus.
For assay [9], the system named is P388. Put plainly: antitumor activity against lymphocyte leukemia P388 in mice as percentage of increase in life span for 30th day survivor, 1-5 days schedule. In kind it is functional, Mus musculus.
In assay [10] the test system is P388. As to the kind of experiment: antitumor activity against lymphocyte leukemia P388 in mice as percentage of increase in life span for 1-5 days schedule (values in the parenthesen indicates dose). Format: functional, Mus musculus. The method, boiled down: as §2
In another assay the test system is HEp-2 (Homo sapiens). Put plainly: Inhibition of colony formation of human epidermoid carcinoma no. 2 (HEp-2) cells. The settings on record: read-out: ED50 (the source's name).
Assay [11] relates to L1210. As to the kind of experiment: Fraction of the cell population of cultured lymphoid leukemia L1210 cells in mitosis after 12 hr; at the concentration of 0.1 uM. Format: functional, Mus musculus.
For assay [12], the system named is P388. Put plainly: antitumor activity against lymphocyte leukemia P388 in mice as percentage of increase in life span for 1-9 days schedule. Format: functional, Mus musculus. In outline:
as §2

For assay [13], the system named is L1210. Put plainly: Fraction of the cell population of cultured lymphoid leukemia L1210 cells in mitosis after 12 hr; at the concentration of 0.03 uM. In kind it is functional, Mus musculus.
In assay [14] the test system is L1210. Put plainly: Fraction of the cell population of cultured lymphoid leukemia L1210 cells in mitosis after 24 hr. Format: functional, Mus musculus.
For assay [15], the system named is L1210. Put plainly: Fraction of the cell population of cultured lymphoid leukemia L1210 cells in mitosis after 12 hr at the concentration of 0.03 uM. Format: functional, Mus musculus.
Assay [16] has as its system P388. Put plainly: antitumor activity against lymphocyte leukemia P388 in mice as percentage of increase in life span for 1-9 days schedule. (values in the parenthesen indicates dose). Format: functional, Mus musculus. In outline:
as §2

The test system of assay [17] is L1210. As to the kind of experiment: Fraction of the cell population of cultured lymphoid leukemia L1210 cells in mitosis after 24 hr at the concentration of 0.3 uM. Format: functional, Mus musculus.

Usually ILS stands for how much longer treated animals lived than controls. Lower therefore signals little gain in survival. On to `CCOC(=O)c1ccc(NCC2=Nc3c(N)nc(N)nc3NC2)cc1`, for which the ILS was found to be 0% in the assay on L1210 [1] and 8% in the assay on L1210 [2]. Also, the EC50 in the assay on KB was 10000 nM.

`CCOC(=O)Nc1cc2ncc(-c3ccccc3)nc2c(N)n1` yielded a Mitotic index in the assay on L1210 [3] of 0.02. This compound also came in with an ILS in the assay with P388 [4] of 0%. For the same compound, the IC50 in the assay with L1210 [5] was more than 300 nM.

With `CCOC(=O)Nc1cc2c(c(N)n1)N=C(c1ccc(-c3ccccc3)cc1)CN2`, the Mitotic index in the assay on L1210 [6] turned out to be 0.65; in the assay with L1210 [7] it was 0.42. Also, in the assay with P388 [4], the ILS is 36%. In the assay with L1210 [5], the IC50 was determined as 6.1 nM.

`CCOC(=O)Nc1cc(N(C)CC(O)c2ccccc2)c(N)c(N)n1` (centres undefined): the ILS in the assay on P388 [4] is recorded as 0%. Also, the IC50 with L1210 [5] is more than 300 nM.

Regarding `COC(=O)c1ccc(N(C)CC2=Nc3c(cc(N)nc3Cl)NC2)cc1`, in the assay with KB, the EC50 was more than 100000 nM.

With `CCOC(=O)Nc1cc2ncc(CN(C)c3ccccc3)nc2c(N)n1`, in the assay with KB, the EC50 turned out to be 670 nM.

For `CCOC(=O)Nc1cc2ncc(-c3ccc(C(F)(F)F)cc3)nc2c(N)n1`, the IC50 with L1210 [5] is more than 300 nM.

For `CCOC(=O)c1ccc(NCc2cnc3nc(N)nc(N)c3n2)cc1`, the ILS with L1210 [1] and with L1210 [2] was 0% throughout. Moreover, the EC50 in the assay on KB came out at 17000 nM.

`CCOC(=O)Nc1cc2c(c(N)n1)N=C(c1ccc3ccccc3c1)CN2`: the Mitotic index with L1210 [8] was determined as 0.6. The compound also gave an ILS in the assay with P388 [9] of 66%. Also, the “ILS (mg/kg)” value in the assay on P388 [10] worked out at 53%. For the same compound, in the assay with L1210 [5], the IC50 stood at 6 nM.

On to `CCOC(=O)Nc1cc2c(c(N)n1)N=C(c1ccccc1)CN2C`, for which the increase in life span (ILS) in the assay on P388 [4] came to 12%. For the same compound, the IC50 with L1210 [5] was determined as 160 nM. In addition, the Mitotic index in the assay with L1210 [7] is listed as 0.68.

On to `CCOC(=O)Nc1cc2c(c(NC(=O)OCC)n1)N=C(CN(C)c1ccccc1)CN2`, for which the ILS is given as 14% with L1210 [1] and 46% in the assay on L1210 [2]. In addition, the EC50 in the assay on HEp-2 (Homo sapiens) came out at 1200 nM.

Regarding `COC(=O)c1ccc(N(C)CC2=Nc3c(N)nc(N)nc3NC2)cc1`, in the assay on KB, the EC50 was 21000 nM.

Turning to `CN(CC1=Nc2c(cc(N)nc2N)NC1)c1ccccc1`, the Mitotic index in the assay on L1210 [11] amounted to 0.44; in the assay with L1210 [7] it was 0.61. Besides, the increase in life span (ILS) in the assay with P388 [12] amounted to 30%. Besides, the IC50 in the assay on L1210 [5] is 5.8 nM.

As for `CN(CC1=Nc2c(cc(N)nc2S)NC1)c1ccc(C(=O)O)cc1`, in the assay on KB, the EC50 is 29000 nM.

Compound `CCOC(=O)Nc1ccc(/N=C/c2ccccc2)cn1` displayed an ILS in the assay with P388 [4] of 0%. Further, the IC50 in the assay on L1210 [5] was more than 300 nM.

Regarding `CCOC(=O)Nc1cc2c(c(N)n1)N=C(CCc1ccccc1)CN2`, the Mitotic index with L1210 [3] was 0.33. The same compound came in with an ILS with P388 [4] of 29%. Moreover, the IC50 with L1210 [5] stood at 13 nM.

`CCOC(=O)Nc1cc2c(c(O)n1)N=C(CN(C)c1ccc(C(=O)OC)cc1)CN2` gave an ILS in the assay on L1210 [2] of 2%. The EC50 with KB worked out at 8000 nM.

With `CCOC(=O)Nc1cc2c(c(N)n1)N=C(CN(C)c1ccccc1)CN2`, the Mitotic index with L1210 [13] is 0.77; in the assay on L1210 [14] it was 0.8. The ILS with P388 [4] was found to be 114%. The IC50 in the assay on L1210 [5] stood at 8.4 nM.

With `CCOC(=O)Nc1ccc(/N=C(/C=C(/O)OCC)c2ccccc2)c(N)n1`, the Mitotic index with L1210 [3] came to 0.03. Also, in the assay with L1210 [5], the IC50 is more than 300 nM.

Regarding `CCOC(=O)Nc1cc2ncc(CN(C)c3ccc(C(=O)OC)cc3)nc2c(N)n1`, the EC50 in the assay with HEp-2 (Homo sapiens) was determined as 19000 nM.

`CCOC(=O)Nc1cc2c(c(N)n1)NC(CN(C)c1ccccc1)CN2` (centres undefined): the ILS in the assay with L1210 [2] is 10%. Also, in the assay on KB, the EC50 worked out at 600 nM.

Turning to `CCOC(=O)Nc1cc2c(c(N)n1)N=C(c1ccccc1)CN2`, the figures for the Mitotic index in the assay on L1210 [15] and in the assay with L1210 [17] were 0.65 and 0.54, respectively. This compound displayed an ILS in the assay with P388 [4] of 55%. Moreover, the “ILS (mg/kg)” value with P388 [16] came to 51%. For the same compound, the IC50 in the assay with L1210 [5] stood at 4.7 nM.

In the assay on L1210 [3], `CCOC(=O)Nc1cc2c(c(N)n1)N=C(c1ccc(C(F)(F)F)cc1)CN2` returned a Mitotic index of 0.01. The ILS with P388 [4] is listed as 0%. Further, the “ILS (mg/kg)” value in the assay with P388 [16] was 17%. Besides, the IC50 in the assay with L1210 [5] turned out to be 150 nM.

In the case of `CCOC(=O)Nc1cc2ncc(CNc3ccc(C(=O)OCC)cc3)nc2c(N)n1`, the EC50 in the assay with HEp-2 (Homo sapiens) turned out to be 42000 nM.

In turn, `CCOC(=O)Nc1cc2ncc(C(=O)N(C)c3ccccc3)nc2c(N)n1` registered an increase in life span (ILS) in the assay with L1210 [2] of 0%. Moreover, in the assay with KB, the EC50 was more than 100000 nM.

As to `CCOC(=O)Nc1cc(N)c2nc(CN(C)c3ccc(C(=O)OC)cc3)cnc2n1`, the ILS in the assay with L1210 [1] and in the assay on L1210 [2] was 0% throughout. Also, the EC50 with KB was 240000 nM.

Regarding `CCOC(=O)Nc1cc(N)c2c(n1)NCC(CN(C)c1ccc(C(=O)OC)cc1)=N2`, the ILS in the assay on L1210 [1] and with L1210 [2] was 0% throughout. In addition, in the assay on KB, the EC50 came out at 24000 nM.

On to `COC(=O)c1ccc(N(C)Cc2cnc3nc(N)nc(N)c3n2)cc1`, for which the figures for the ILS in the assay on L1210 [1] and in the assay with L1210 [2] were 2% and 3%, respectively. For the same compound, in the assay with KB, the EC50 was 19000 nM.

`CCOC(=O)Nc1cc2c(c(N)n1)N=C(c1ccccc1)C(C)N2` (centres undefined) displayed an increase in life span (ILS) with P388 [4] of 54%. Further, the “ILS (mg/kg)” value with P388 [10] is given as 75%. Further, the IC50 in the assay with L1210 [5] is 0.51 nM.

As for `CN(Cc1cnc2cc(N)nc(N)c2n1)c1ccccc1`, the ILS in the assay with L1210 [1] and in the assay with L1210 [2] was 0% throughout. In the assay with KB, the EC50 is more than 100000 nM.

Compound `CCOC(=O)Nc1cc2c(c(NC(=O)OCC)n1)N=C(C)CN2` had an ILS with L1210 [2] of 0%. Moreover, the EC50 in the assay on KB was 91000 nM.
